Measured values taken from ChEMBL document CHEMBL3286372, “Design, synthesis and structure-activity relationship of novel semi-synthetic flavonoids as antiproliferative agents” (2014).

Legend:
[1] = system: CCRF-CEM; experiment: Growth inhibition of human CCRF-CEM cells at 10 uM after 48 hrs by sulforhodamine B assay relative to control; format: functional; conditions: read-out: GI
Outline: (§1)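 NCI-60 primary screen at a single dose of 10 µM with 48 h continuous exposure. Growth or viability read by sulforhodamine B protein staining and expressed as percent growth inhibition versus untreated cells.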

[2] = system: NCI-H460; experiment: Growth inhibition of human NCI-H460 cells at 10 uM after 48 hrs by sulforhodamine B assay relative to control; format: functional; conditions: NCI-H460, 48 h, read-out: GI
Outline: (§2)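 NCI-60 primary screen at a single 10 µM dose. Continuous 48 h exposure, with growth or viability estimated by sulforhodamine B protein staining. Reported as percent growth inhibition of treated cells relative to untreated growth.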

[3] = Growth inhibition of human OVCAR8 cells after 48 hrs by coulter counting analysis; format: functional; conditions: OVCAR-8, 48 h
Outline: (§3)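 Five-dose NCI-60 follow-up, 0.01–100 µM, made from DMSO stock in buffered saline (final DMSO <1%), in duplicate wells. Cells in RPMI 1640 with 10% FBS at 6×10^4 cells/ml, 37 °C, 5% CO2, 48 h. Cells diluted tenfold in saline, Coulter-counted and corrected for dilution. GI50, TGI and LC50 taken from log concentration–percent growth curves.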

[4] = system: 786-0; experiment: Growth inhibition of human 786-0 cells after 48 hrs by coulter counting analysis; format: functional; conditions: 786-0, 48 h
Outline: (§4)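 NCI five-dose screen at 0.01-100 µM, diluted from DMSO stocks in buffered saline (final DMSO <1%). Cells at 6×10^4 cells/ml in RPMI 1640 with 10% FBS, in duplicate wells, at 37 °C under 5% CO2 for 48 h. Cells diluted tenfold in saline and Coulter-counted. GI50, TGI and LC50 taken from log concentration-growth inhibition curves.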

[5] = system: PC-3; experiment: Growth inhibition of human PC3 cells after 48 hrs by coulter counting analysis; format: functional; conditions: PC-3, 48 h; outline: as §3
[6] = Growth inhibition of human Hs 578T cells after 48 hrs by coulter counting analysis; format: functional; outline: as §4
[7] = Growth inhibition of human BT549 cells after 48 hrs by coulter counting analysis; format: functional; conditions: BT-549, 48 h; outline: as §4
[8] = system: MDA-MB-468; experiment: Growth inhibition of human MDA-MB-468 cells after 48 hrs by coulter counting analysis; format: functional; conditions: MDA-MB-468, 48 h; outline: as §3
[9] = Growth inhibition of human NCI60 cells after 48 hrs by coulter counting analysis; format: functional; conditions: NCI60, 48 h
Outline: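 Five-dose screen (0.01-100 µM, DMSO-solubilized, under 1% DMSO final), cells in RPMI 1640 + 10% FBS at 6×10^4 cells/ml, duplicate wells, 37 °C, 5% CO2, 48 h. Cells then diluted tenfold in saline and counted by Coulter counter with dilution correction. Controls held buffer/saline/DMSO at matching dilutions. GI50 derived from log concentration-percent growth inhibition curves.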

[10] = molecular target: Cyclin-dependent kinase 2/cyclin E1 (Homo sapiens) (UniProt P24864+P24941); experiment: Inhibition of CDK2/Cyclin E1 (unknown origin) at 20 uM after 30 mins by scintillation counting analysis relative to control; format: protein-complex assay
Outline: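 Recombinant kinases, cloned, expressed and purified in-house. Radiometric ³³P-ATP assay with kinase at ~10-50 nM final and 1-5 µg peptide or protein substrate. Compound at 20 µM final, in duplicate. Reaction started by adding ATP, run 30 min at ambient temperature, then spotted on P81 phosphocellulose. Plates washed in 1% phosphoric acid and counted by scintillation. No-substrate blank subtracted. Result is mean % activity change versus DMSO control.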

[11] = Growth inhibition of human NCI-ADR-RES cells at 10 uM after 48 hrs by sulforhodamine B assay relative to control; format: functional; conditions: read-out: GI; outline: as §2
[12] = system: MCF7; experiment: Growth inhibition of human MCF7 cells at 10 uM after 48 hrs by sulforhodamine B assay relative to control; format: functional; conditions: MCF7, 48 h, read-out: GI; outline: as §1
[13] = system: CCRF-CEM; experiment: Growth inhibition of human CCRF-CEM cells after 48 hrs by coulter counting analysis; format: functional; outline: as §4
[14] = Growth inhibition of human MOLT4 cells after 48 hrs by coulter counting analysis; format: functional; conditions: MOLT-4, 48 h; outline: as §3
[15] = system: SR; experiment: Growth inhibition of human SR cells after 48 hrs by coulter counting analysis; format: functional; outline: as §3
[16] = system: A549; experiment: Growth inhibition of human A549/ATCC cells after 48 hrs by coulter counting analysis; format: functional; conditions: A549, 48 h; outline: as §4
[17] = system: HOP-62; experiment: Growth inhibition of human HOP62 cells after 48 hrs by coulter counting analysis; format: functional; conditions: HOP-62, 48 h; outline: as §4
[18] = system: NCI-H322M; experiment: Growth inhibition of human NCI-H322M cells after 48 hrs by coulter counting analysis; format: functional; outline: as §3
[19] = system: COLO 205; experiment: Growth inhibition of human COLO205 cells after 48 hrs by coulter counting analysis; format: functional; conditions: COLO 205, 48 h; outline: as §4
[20] = Growth inhibition of human HCC2998 cells after 48 hrs by coulter counting analysis; format: functional; conditions: HCC 2998, 48 h; outline: as §4
[21] = system: HT-29; experiment: Growth inhibition of human HT-29 cells after 48 hrs by coulter counting analysis; format: functional; conditions: HT-29, 48 h; outline: as §4
[22] = system: SF-268; experiment: Growth inhibition of human SF268 cells after 48 hrs by coulter counting analysis; format: functional; conditions: SF-268, 48 h; outline: as §3
[23] = Growth inhibition of human SF295 cells after 48 hrs by coulter counting analysis; format: functional; conditions: SF-295, 48 h; outline: as §3
[24] = Growth inhibition of human SF539 cells after 48 hrs by coulter counting analysis; format: functional; conditions: SF-539, 48 h; outline: as §3
[25] = system: SNB-75; experiment: Growth inhibition of human SNB75 cells after 48 hrs by coulter counting analysis; format: functional; conditions: SNB-75, 48 h; outline: as §3
[26] = system: Malme-3M; experiment: Growth inhibition of human MALME-3M cells after 48 hrs by coulter counting analysis; format: functional; outline: as §4
[27] = system: SK-MEL-5; experiment: Growth inhibition of human SK-MEL-5 cells after 48 hrs by coulter counting analysis; format: functional; conditions: SK-MEL-5, 48 h; outline: as §3
[28] = Growth inhibition of human UACC62 cells after 48 hrs by coulter counting analysis; format: functional; conditions: UACC-62, 48 h
Outline: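 NCI five-dose screen, 0.01-100 µM, from DMSO stocks diluted in buffer saline (final DMSO <1%). Cells grown in RPMI 1640 + 10% FBS, seeded at 6×10^4 cells/ml, in duplicate wells. Exposure 48 h at 37 °C, 5% CO2. Cells diluted 10-fold in saline and counted by Coulter counter. GI50 derived from log concentration–percent growth inhibition curves. Controls carried matching PBS/saline/DMSO.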

[29] = Growth inhibition of human MOLT4 cells at 10 uM after 48 hrs by sulforhodamine B assay relative to control; format: functional; conditions: MOLT-4, 48 h, read-out: GI; outline: as §2
[30] = Growth inhibition of human UO31 cells at 10 uM after 48 hrs by sulforhodamine B assay relative to control; format: functional; conditions: UO-31, 48 h, read-out: GI
Outline: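 NCI-60 primary single-dose screen at 10 µM with continuous 48 h exposure. Cell viability/growth read by sulforhodamine B protein staining. Reported as percent growth inhibition relative to untreated cells.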

Row | Structure (SMILES) | inhibition of growth at 10 µM [1] [%] | GI50 [3] [µM] | GI50 [4] [µM] | GI50 [5] [µM] | GI50 [6] [µM] | GI50 [7] [µM] | GI50 [8] [µM] | LC50 [9] [µM] | TGI [9] [µM] | inhibition [10] [%] | inhibition of growth at 10 µM [11] [%] | inhibition of growth at 10 µM [12] [%] | GI50 [14] [µM] | GI50 [15] [µM] | GI50 [16] [µM] | GI50 [17] [µM] | GI50 [18] [µM] | GI50 [19] [µM] | GI50 [20] [µM] | GI50 [21] [µM] | also measured
1 | C=CCc1c2c(c(OC)c3ccoc13)C(=O)/C(=C/c1ccccc1OC)O2 | 63 | 3.87 | 6.29 | 5.25 | 5.29 | 4.44 | 2.46 | 100 | 58.9 | 0 | 65 | 67 | 3.52 | 3.16 | 4.12 | 4.98 | 5.93 | 7.64 | 2.85 | 3.98 | inhibition of growth at 10 µM [2]: 69%; GI50 [13]: 3.44 µM; GI50 [22]: 3.73 µM; GI50 [23]: 3.67 µM; GI50 [24]: 5.45 µM; GI50 [25]: 1.44 µM; GI50 [26]: 19.8 µM; GI50 [27]: 3.91 µM; GI50 [28]: 4.14 µM
2 | COc1c(C(=O)/C=C/c2ccccc2)c(O)cc2occc12 | 65 | 3.63 | 16.2 | 7.01 | 2.76 | 7.72 | 6.77 | 55 | 18.6 | 1 | 68 | 76 | 3.36 | 3.27 | 8.62 | 11.3 | 13.6 | 15.7 | 3.76 | 6.34 | inhibition of growth at 10 µM [29]: 89%; inhibition of growth at 10 µM [30]: 60%; GI50 [22]: 4.05 µM; GI50 [23]: 7.83 µM; GI50 [24]: 3.22 µM; GI50 [25]: 2.42 µM; GI50 [27]: 3.87 µM; GI50 [28]: 4.15 µM
